From PubChem BioAssay
Active and inactive are the calls of the source.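 Rule for the calls, unless noted: active = fluorescence slope higher than the sample average by over 3 SD (cut at about -0.22 in these data, passing the limit was not always enough); inactive = the rest.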

Tests used:
[1] = inhibitors of TNFa-induced NFkB p65 translocation, primary screen, imaging, HUVEC, MLSMR starter and 10KST1 sets (AID 438;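 active = inhibition above 20% together with a positive visual image hit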;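 note: compound added about 3h40 before a 20 min TNFalpha stimulation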;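 for inhibition: signal is the nuclear over cytoplasmic p65 intensity ratio per well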); settings: HUVEC TNFa-induced p65 nuclear translocation; cell count: measured here: nuclei count (cytotoxicity indicator), at 2.08 µM; inhibition: at 2 µM, stronger effect = higher value, 0% TNFa-plus-vehicle, 100% no-TNFa wells
[2] = reduction of polyQ htt aggregates in cells – imaging, exon1htt(103Q)mCFP cells, high-content imaging, primary screen (AID 483;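 active = visual image review flags a hit and inhibition of aggregation exceeds 20%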;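 note: compound exposure lasted 3 days before fixation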;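 for nuclei count: percent of the per-plate median nuclei count of sample wells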); settings: exon1htt(103Q)mCFP cell line, aggregate imaging, at 2 µM; inhibition of aggregation: stronger effect = higher value; nuclei count: measured here: cell count, toxicity
[3] = endothelial E-selectin expression blockers – imaging, HUVEC, immunofluorescence, MLSMR starter and 10KST1 sets, primary screen (AID 487;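 active = visually confirmed hit in the image check and inhibition above 20%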;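 for inhibition: signal is fraction of cell area covered by stained E-selectin grains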;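 for nuclei count: 100% = median nuclei count of all wells on the same plate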); settings: HUVEC TNFalpha-induced E-selectin immunofluorescence imaging, at 2 µM; inhibition: stronger effect = higher value; nuclei count: measured here: cell number, toxicity
[4] = molecular target: Voltage-gated potassium channel subunit beta-2 (Rattus norvegicus) (UniProt P62483); test: inhibitors of rat Kvbeta2 reductase activity – biochemical, NADPH fluorescence, primary screen (AID 622); settings: recombinant KvBeta, 4-cyanobenzaldehyde reduction, at 10 µM, stronger effect = higher value;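 note: slope of raw intensity against log time taken from 70 to 1610 s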
[5] = molecular target: Voltage-gated potassium channel subunit beta-2 (Rattus norvegicus) (UniProt P62483); test: enhancers of rat Kvbeta2 NADPH turnover – biochemical, NADPH fluorescence, primary screen (AID 623;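 active = NADPH fluorescence slope more negative than the mean of all samples by about 3 SD, 99.7% confidence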;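 note: fluorescence intensity change per second fitted from 20 to 320 s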); settings: Recombinant KvBeta, NADPH fluorescence decrease slope, 10 min; at 10 µM; stronger effect = lower value
[6] = molecular target: Muscarinic acetylcholine receptor M4 (Homo sapiens) (UniProt P08173); test: M4-linked GIRK flux change, two-sided – cell-based, HEK293 M4/GIRK, thallium flux, BTC-AM, M4 allosteric agonist project, primary screen (AID 625;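 active = fluorescence slope after compound addition differing from the mean of all tested samples at 99.7% confidence, mostly higher but some lower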;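 note: thallium influx through GIRK channels coupled to M4 in HEK293 cells with BTC-AM dye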); settings: at 10 µM, actives lie on both sides
Outline: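 System: HEK293 cells with M4 receptor and GIRK channels | Incubation: Cells overnight at 37 °C, BTC-AM loading 1 h, reads 2 min total | Technique: Kinetic BTC-AM fluorescence sampled at 1 Hz, 10 s pre-addition baseline | Measure: Post-addition slope, 15–24 s, of baseline-normalized fluorescence | Control set: Carbachol positive, DMSO negative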

[7] = blockers of RIG-like receptor reporter activation – cell-based, Sendai virus stimulus, luciferase, 10K MLSCN set, TLR/RLR signaling modifier project, primary screen (AID 602276;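 active = inhibition at or above 50% at 10 µM; inactive = inhibition below 50%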;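 note: firefly luciferase from ISG56 promoter only with Renilla not read in this screen; 0% = Sendai virus plus DMSO and 100% = medium plus DMSO without virus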); settings: HEK293 RL24 IRF3 luciferase reporter, at 10 µM, stronger effect = higher value
[8] = TLR3 IRF3 reporter activation blockers – cell-based, poly I:C stimulus, luciferase, 10K MLSCN set, primary screen (AID 602277;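 active = inhibition of the reporter signal at or above 50%; inactive = inhibition below 50%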); settings: HEK293-TLR3 RL24 IRF3 luciferase reporter, at 10 µM, stronger effect = higher value

Voltage-gated potassium channel subunit beta-2 (Rattus norvegicus), sequence (P62483 whole entry, looked up): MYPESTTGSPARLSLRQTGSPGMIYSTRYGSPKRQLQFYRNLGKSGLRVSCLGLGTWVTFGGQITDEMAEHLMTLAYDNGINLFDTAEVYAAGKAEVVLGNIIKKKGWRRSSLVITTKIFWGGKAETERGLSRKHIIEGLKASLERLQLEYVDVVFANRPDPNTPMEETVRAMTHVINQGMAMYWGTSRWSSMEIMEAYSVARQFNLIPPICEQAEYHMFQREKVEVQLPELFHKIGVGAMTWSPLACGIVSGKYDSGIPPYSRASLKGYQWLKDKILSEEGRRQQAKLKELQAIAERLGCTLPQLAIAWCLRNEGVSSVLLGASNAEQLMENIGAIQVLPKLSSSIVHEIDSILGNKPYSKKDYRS
Muscarinic acetylcholine receptor M4 (Homo sapiens), sequence (P08173 whole entry, looked up): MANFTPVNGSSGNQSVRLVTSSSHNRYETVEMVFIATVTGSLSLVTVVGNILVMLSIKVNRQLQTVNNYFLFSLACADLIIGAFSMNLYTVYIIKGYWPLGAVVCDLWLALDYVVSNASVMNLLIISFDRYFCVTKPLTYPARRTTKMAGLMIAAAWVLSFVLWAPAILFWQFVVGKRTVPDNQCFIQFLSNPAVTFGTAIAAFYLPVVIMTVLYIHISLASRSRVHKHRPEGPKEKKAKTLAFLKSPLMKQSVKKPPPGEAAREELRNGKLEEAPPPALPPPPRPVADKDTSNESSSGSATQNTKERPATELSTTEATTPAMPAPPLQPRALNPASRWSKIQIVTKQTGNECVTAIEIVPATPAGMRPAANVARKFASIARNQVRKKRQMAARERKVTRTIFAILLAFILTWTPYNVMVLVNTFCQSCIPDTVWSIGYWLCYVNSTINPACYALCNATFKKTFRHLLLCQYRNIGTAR

Row | Structure (SMILES) | cell count [1] | inhibition [1] | inhibition of aggregation [2] | nuclei count [2] [%] | inhibition [3] | nuclei count [3] [%] | fluorescence slope [4] | NADPH fluorescence slope [5] | fluorescence slope [6] | inhibition [7] | inhibition [8]
1 | CC(=O)Nc1nc(-c2ccccc2)nc(C)c1C(C)=O | 366 | 8% (inactive) | 15% (inactive) | 88.5 | 32.4% (inactive) | 87.6 | -0.572 (inactive) | 2e-05 (inactive) | 0.0072 (inactive) | -8.51% (inactive) | 2.89% (inactive)
2 | Cc1ncc(CO)c2c1OC(C)(C)OC2 | 373 | 2.5% (inactive) | -26.3% (inactive) | 106 | -39.2% (inactive) | 97.7 | -0.515 (inactive) | -0.0002 (inactive) | 0.00488 (inactive) | 8.62% (inactive) | 15.1% (inactive)
3 | Cc1[nH]nc2c1C1(CCN(C(=O)c3ccccc3)CC1)C(C#N)=C(N)O2 | 316 | -17% (inactive) | 22.6% (inactive) | 74.8 | 23.5% (inactive) | 114 | -0.598 (inactive) | -2.2e-06 (inactive) | 0.00593 (inactive) | 26.8% (inactive) | 32.8% (inactive)
4 | CCOC(=O)CSc1nnc(-c2ccc(S(=O)(=O)N3CCOCC3)cc2)n1-c1ccccc1 | 193 | -21.3% (inactive) | -7.9% (inactive) | 88.6 | -19.3% (inactive) | 94.3 | -0.486 (inactive) | -3.1e-05 (inactive) | 0.00502 (inactive) | 10.2% (inactive) | 17.7% (inactive)
5 | Cc1ccc(-c2[nH]nc3c2C(c2ccoc2)C(C#N)=C(N)O3)cc1C (stereo unspecified) | 853 | 3.6% (inactive) | 7.7% (inactive) | 92.5 | -111% (inactive) | 126 | -0.474 (inactive) | -5.3e-05 (inactive) | 0.00509 (inactive) | 23.8% (inactive) | 16.8% (inactive)
6 | CCOCCn1cnc2sc(C(=O)Nc3nc(C)c(C(=O)OCC)s3)c(C)c2c1=O | 785 | -3.7% (inactive) | 2.9% (inactive) | 121 | -9.6% (inactive) | 105 | -0.26 (inactive) | 4.1e-06 (inactive) | 0.0063 (inactive) | 11.8% (inactive) | -0.0117% (inactive)
7 | O=C(CCN1CCN(CCO)CC1)Nc1ccc(OCc2ccccc2)cc1 | 278 | 4.8% (inactive) | -5.1% (inactive) | 98.3 | -29.4% (inactive) | 105 | -0.584 (inactive) | -2.1e-05 (inactive) | 0.00748 (inactive) | -11.3% (inactive) | 0.289% (inactive)
8 | CCOC(=O)N1CCN(C(=O)CCc2c(C)nc3c(c(C)nn3-c3ccc(C)c(C)c3)c2C)CC1 | 653 | 0.9% (inactive) | -9.9% (inactive) | 100 | -63.4% (inactive) | 116 | -0.594 (inactive) | 1.1e-05 (inactive) | 0.00541 (inactive) | 20.5% (inactive) | 13.8% (inactive)
9 | COCCNC(=O)c1cc2c(-c3ccccc3F)nn(C)c2s1 | 401 | -5.4% (inactive) | -28.5% (inactive) | 96.8 | -12.9% (inactive) | 120 | -0.523 (inactive) | -3.7e-06 (inactive) | 0.00439 (inactive) | 12.1% (inactive) | -0.79% (inactive)
10 | Cc1c2c(nc3nc4ccccc4n13)CC(C)(C)CC2=O | 632 | 8.2% (inactive) | -6.2% (inactive) | 109 | -63.4% (inactive) | 106 | -0.603 (inactive) | -2.5e-05 (inactive) | 0.00409 (inactive) | 16.3% (inactive) | 28.8% (inactive)
11 | CCOc1ccc2ccccc2c1/C=N/n1cncn1 | 416 | 3.4% (inactive) | 9.7% (inactive) | 97.3 | -92.4% (inactive) | 120 | -0.605 (inactive) | -4.9e-05 (inactive) | 0.0038 (inactive) | 11.7% (inactive) | -8.9% (inactive)
12 | CCCn1c2c(c(O)c(C(=O)NC)c1=O)CCCC2 | 323 | 3.4% (inactive) | -3.3% (inactive) | 101 | -40.9% (inactive) | 112 | -0.566 (inactive) | -6.4e-05 (inactive) | 0.00821 (inactive) | 26.6% (inactive) | 25.6% (inactive)
13 | COc1ccc(OCc2cccc(C(=O)O)c2)cc1 | 623 | -1.6% (inactive) | -9.3% (inactive) | 55.9 | 20.3% (inactive) | 111 | -0.511 (inactive) | 5e-05 (inactive) | 0.00513 (inactive) | 46.4% (inactive) | 42.2% (inactive)
14 | COc1ccc(C2CC(c3ccc(Cl)cc3)Nc3nc(NC(=O)c4ccco4)nn32)cc1 (stereo unspecified) | 574 | -11.9% (inactive) | -6.2% (inactive) | 98.1 | 27.9% (inactive) | 91.8 | -0.427 (inactive) | -6.7e-05 (inactive) | 0.00611 (inactive) | 14.1% (inactive) | 24.6% (inactive)
15 | Cc1ccccc1NS(=O)(=O)c1ccc(NC(=O)c2ccco2)cc1 | 349 | 1.1% (inactive) | 5.8% (inactive) | 94.7 | -24.6% (inactive) | 119 | -0.587 (inactive) | 1.9e-07 (inactive) | 0.00578 (inactive) | 15.3% (inactive) | 13.6% (inactive)
16 | CC(C)(C)OC(=O)NC(CCNC=C1C(=O)OC(C)(C)OC1=O)C(=O)O (stereo unspecified) | 255 | 7.2% (inactive) | 12.3% (inactive) | 106 | -87% (inactive) | 103 | -0.299 (inactive) | -5.2e-05 (inactive) | 0.00613 (inactive) | 5.28% (inactive) | 0.81% (inactive)
17 | C=CCn1c(SCC(=O)NCC2CCCO2)nnc1C1CCCCC1 (stereo unspecified) | 354 | -4.5% (inactive) | -6% (inactive) | 110 | -33% (inactive) | 113 | -0.573 (inactive) | -2.9e-05 (inactive) | 0.00592 (inactive) | 11.2% (inactive) | 17.5% (inactive)
18 | CCCc1cc(=O)n2[nH]c(-c3ccc(Br)cc3)cc2n1 | 320 | 1.7% (inactive) | -4.6% (inactive) | 98.8 | -27.5% (inactive) | 119 | -0.473 (inactive) | -2.2e-05 (inactive) | 0.00575 (inactive) | -22.4% (inactive) | -15.4% (inactive)
19 | O=C(Cn1cccc1C(=O)c1ccccc1)NCCN1CCOCC1 | 505 | 12.5% (inactive) | -9.1% (inactive) | 114 | 25% (inactive) | 98.8 | -0.583 (inactive) | -1.2e-05 (inactive) | 0.00604 (inactive) | 0.991% (inactive) | 12.8% (inactive)
20 | Cc1nc2ccc(NC(=O)N3CCC(c4ccccc4)C3)cc2nc1C (stereo unspecified) | 551 | 4.3% (inactive) | 9.2% (inactive) | 106 | 20.7% (inactive) | 68.5 | -0.0383 (inactive) | 9.4e-06 (inactive) | 0.00546 (inactive) | -0.553% (inactive) | -40.6% (inactive)
21 | COc1ccc(-c2cc(C(=O)N3CCN(Cc4ccccc4)CC3)no2)cc1OC | 463 | -23% (inactive) | -5.8% (inactive) | 106 | -36% (inactive) | 112 | -0.318 (inactive) | -6.6e-05 (inactive) | 0.00627 (inactive) | 8.32% (inactive) | 12.9% (inactive)
22 | Clc1ccc(Cn2ncc3c(NCc4cccnc4)ncnc32)cc1 | 321 | -13.5% (inactive) | -3.5% (inactive) | 113 | 41.6% (inactive) | 82 | -0.55 (inactive) | -0.000128 (inactive) | 0.00407 (inactive) | 13.3% (inactive) | -35.2% (inactive)
23 | CCOc1nc(-c2ccccc2)ccc1-c1noc(-c2cccnc2)n1 | 233 | 8.4% (inactive) | -0.3% (inactive) | 99.4 | 29.6% (inactive) | 91.1 | -0.427 (inactive) | -0.000244 (inactive) | 0.00434 (inactive) | -14.5% (inactive) | -16% (inactive)
24 | COC(=O)C(F)(F)Sc1c(C)[nH]c2ccccc12 | 699 | -2.1% (inactive) | 13.7% (inactive) | 94.7 | 41.7% (inactive) | 108 | -0.444 (inactive) | -1.5e-05 (inactive) | 0.00468 (inactive) | 25.1% (inactive) | 27% (inactive)
25 | O=C(Nc1ccc(S(=O)(=O)NCCc2ccccc2)cc1)c1ccc(Br)o1 | 546 | -1.3% (inactive) | -22.6% (inactive) | 62.9 | -10.4% (inactive) | 88.5 | -0.499 (inactive) | -5.2e-06 (inactive) | 0.00439 (inactive) | -1.94% (inactive) | -11.8% (inactive)
26 | CCCC1CCC(C(=O)Nn2c(C)nc3ccccc3c2=O)CC1 (stereo unspecified) | 340 | 0% (inactive) | -13.5% (inactive) | 73.2 | 11.4% (inactive) | 79 | -0.472 (inactive) | -2.4e-05 (inactive) | 0.00445 (inactive) | 15.6% (inactive) | 18.5% (inactive)
